What is called MIC is the smallest concentration in the dilution series that meets the test's criterion for growth inhibition. The term inhibition denotes the drop in the measured response relative to a control, in per cent.

Structures are written as SMILES. Values after ≈ are worked out from the molar mass of the structure shown. Active and inactive are the calls of the source.

The subject of data set [1] is Escherichia coli. Put plainly: Antibacterial activity against Escherichia coli NCIM 2065 at > 100 […] after 24 hrs by disc diffusion method. It is filed as functional, organism-based. (In general: In agar diffusion tests the substance spreads into inoculated agar from a disc or well.)
The subject of data set [2] is Penicillium chrysogenum. Put plainly: Antibacterial activity against Penicillium chrysogenum NCIM 707 after 72 hrs by disc diffusion method. It is filed as functional. Conditions: for MIC: Penicillium chrysogenum, NCIM 707, 72 h. In outline: (§1)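 Agar disc diffusion against fungi. Fungi were maintained on potato dextrose agar at (25 ± 2) °C for five days before use. Compounds were dissolved in DMSO (10 mg/mL initial solutions) and loaded on discs placed on freshly seeded plates alongside a solvent control disc. Plates were held at 4 °C for 24 h for diffusion, then incubated at 37 ± 5 °C for 72 h. Zones of inhibition (mm) and MICs were recorded.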

The subject of data set [3] is Aspergillus fumigatus. Put plainly: Antibacterial activity against Aspergillus fumigatus NCIM 902 after 72 hrs by disc diffusion method. It is filed as functional. Conditions: for MIC: Aspergillus fumigatus, NCIM 902, 72 h. In outline: as §1
Data set [4] relates to Klebsiella pneumoniae. As to the kind of experiment: Antibacterial activity against Klebsiella pneumoniae NCIM 5082 at > 100 […] after 24 hrs by disc diffusion method. It is filed as functional, organism-based.
For data set [5], the system named is Staphylococcus aureus. As to the kind of experiment: Antibacterial activity against Staphylococcus aureus NCIM 2120 at > 100 […] after 24 hrs by disc diffusion method. It is filed as functional, organism-based.
The subject of data set [6] is Proteus vulgaris. Put plainly: Antibacterial activity against Proteus vulgaris NCIM 2813 at > 100 […] after 24 hrs by disc diffusion method. It is filed as functional, organism-based.
In data set [7] the test system is THP-1. As to the kind of experiment: Antiinflammatory activity in human THP1 cells assessed as inhibition of LPS-induced TNFalpha secretion at 10 uM treated 30 mins before LPS challenge measured after 24 hrs by ELISA relative to control. It is filed as functional. In outline: (§2)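 THP-1 cells were grown in RPMI 1640 with 10% FBS and penicillin/streptomycin, then differentiated with PMA. Compound or vehicle (0.5% DMSO) was added for 30 min at 37 °C, followed by LPS (E. coli 0127:B8, final 1 µg/mL). After 24 h at 37 °C in 5% CO2, TNF-α and IL-6 in the supernatants were quantified by ELISA. Values are the mean of n = 2.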

Data set [8] deals with Trichoderma viride. Put plainly: Antibacterial activity against Trichoderma viride TT after 72 hrs by disc diffusion method. It is filed as functional. The settings on record: for MIC: Trichoderma viride, TT, 72 h. Put shortly:
as §1

Data set [9] concerns THP-1. As to the kind of experiment: Antiinflammatory activity in human THP1 cells assessed as inhibition of LPS-induced IL-6 secretion at 10 uM treated 30 mins before LPS challenge measured after 24 hrs by ELISA relative to control. It is filed as functional. Put shortly: as §2
Background: ELISA stands for enzyme-linked immunosorbent assay.

In data set [10] the test system is Aspergillus niger. Put plainly: Antibacterial activity against Aspergillus niger NCIM 545 after 72 hrs by disc diffusion method. It is filed as functional. The settings on record: for MIC: Aspergillus niger, NCIM 545, 72 h. In outline:
as §1

Data set [11] has as its system Candida albicans. Put plainly: Antibacterial activity against Candida albicans NCIM 3100 after 72 hrs by disc diffusion method. It is filed as functional. Put shortly:
as §1

A short description of data set [12]: Cytotoxicity against […] at 10 uM. It is filed as cell-based.
In data set [13] the test system is Bacillus subtilis. As to the kind of experiment: Antibacterial activity against Bacillus subtilis NCIM 2546 at > 100 […] after 24 hrs by disc diffusion method. It is filed as functional, organism-based.
Data set [14] relates to Trichoderma viride. Put plainly: Antibacterial activity against Trichoderma viride TT at > 100 […] after 72 hrs by disc diffusion method. It is filed as functional, organism-based.
Data set [15] concerns Aspergillus fumigatus. Put plainly: Antibacterial activity against Aspergillus fumigatus NCIM 902 at > 100 […] after 72 hrs by disc diffusion method. It is filed as functional, organism-based.
Data set [16] deals with Candida albicans. As to the kind of experiment: Antibacterial activity against Candida albicans NCIM 3100 at > 100 […] after 72 hrs by disc diffusion method. It is filed as functional, organism-based.
The test system of data set [17] is Penicillium chrysogenum. Put plainly: Antibacterial activity against Penicillium chrysogenum NCIM 707 at > 100 […] after 72 hrs by disc diffusion method. It is filed as functional, organism-based.
Data set [18] deals with Proteus vulgaris. As to the kind of experiment: Antibacterial activity against Proteus vulgaris NCIM 2813 after 24 hrs by disc diffusion method. It is filed as functional. Conditions: for MIC: Proteus vulgaris, NCIM 2813, 24 h. In outline: (§3)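 Paper disc diffusion (6.25 mm Whatman no.1 discs, dry-heat sterilized at 140 °C for 1 h) loaded with compounds at different concentrations in DMSO. Discs were placed in triplicate on nutrient agar seeded with fresh bacterial culture and incubated at 37 °C for 24 h, with solvent and growth controls. Zones of inhibition (mm) and MIC, the concentration completely inhibiting growth, were recorded.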

Data set [19] relates to Escherichia coli. Put plainly: Antibacterial activity against Escherichia coli NCIM 2065 after 24 hrs by disc diffusion method. The settings on record: for MIC: Escherichia coli, NCIM 2065, 24 h. It is filed as functional. In outline:
as §3

Data set [20] deals with Aspergillus niger. Put plainly: Antibacterial activity against Aspergillus niger NCIM 545 at > 100 […] after 72 hrs by disc diffusion method. It is filed as functional, organism-based.
The subject of data set [21] is Staphylococcus aureus. As to the kind of experiment: Antibacterial activity against Staphylococcus aureus NCIM 2120 after 24 hrs by disc diffusion method. It is filed as functional. Conditions: for MIC: Staphylococcus aureus, NCIM 2120, 24 h. Put shortly: as §3
Data set [22] deals with Klebsiella pneumoniae. Put plainly: Antibacterial activity against Klebsiella pneumoniae NCIM 5082 after 24 hrs by disc diffusion method. It is filed as functional. Conditions: for MIC: Klebsiella pneumoniae, NCIM 5082, 24 h. In outline: as §3
The test system of data set [23] is Bacillus subtilis. Put plainly: Antibacterial activity against Bacillus subtilis NCIM 2546 after 24 hrs by disc diffusion method. It is filed as functional. Conditions: for MIC: Bacillus subtilis, NCIM 2546, 24 h. In outline: as §3

Regarding `COc1cc(OC)cc(/C(Cl)=C/C=C/C(=O)c2c(O)cc(OC)cc2OC)c1`, the MIC result in the data set on Escherichia coli [1], in the data set with Klebsiella pneumoniae [4], with Staphylococcus aureus [5], with Proteus vulgaris [6] and in the data set with Bacillus subtilis [13] was “inactive” throughout. Besides, the “inhibition zone (IZ)” value with Penicillium chrysogenum [2] came to 15 mm; in the data set with Aspergillus fumigatus [3], 14 mm; in the data set on Trichoderma viride [8] it was 14 mm; in the data set on Aspergillus niger [10], 16 mm; in the data set on Candida albicans [11], 12 mm. The MIC with Penicillium chrysogenum [2], with Aspergillus fumigatus [3], in the data set with Trichoderma viride [8] and against Aspergillus niger [10] was 50 µg/mL (≈ 124 µM) throughout. Further, the figures for the inhibition at 10 µM with THP-1 [7] and in the data set with THP-1 [9] were 13% and 45%, respectively. The Activity result in [12] was “Non-toxic”.

Consider `COc1ccc(/C(Cl)=C/C=C/C(=O)c2c(O)cc(OC)cc2OC)cc1`, for which the MIC entry with Escherichia coli [1], in the data set with Klebsiella pneumoniae [4], in the data set on Staphylococcus aureus [5], in the data set with Trichoderma viride [14], in the data set with Aspergillus fumigatus [15] and in the data set with Candida albicans [16] was “inactive” in each case. The MIC result in the data set with Penicillium chrysogenum [17] and in the data set on Bacillus subtilis [13] was “inactive” in each case. Moreover, the inhibition at 10 µM was found to be 18% with THP-1 [7] and 78% in the data set on THP-1 [9]. In addition, the “inhibition zone (IZ)” value with Aspergillus niger [10] was determined as 16 mm; in the data set on Proteus vulgaris [18], 17 mm. In addition, the MIC against Aspergillus niger [10] and against Proteus vulgaris [18] was 50 µg/mL (≈ 133 µM) in each case. The Activity entry in data set [12] is given as “Non-toxic”.

In the case of `COc1cc(O)c(C(=O)/C=C/C=C(\Cl)c2ccc(C)cc2)c(OC)c1`, the “inhibition zone (IZ)” value in the data set on Escherichia coli [19] worked out at 12 mm; in the data set with Aspergillus fumigatus [3], 10 mm; in the data set on Staphylococcus aureus [21] it was 16 mm; with Klebsiella pneumoniae [22], 18 mm; with Trichoderma viride [8], 13 mm; in the data set on Bacillus subtilis [23], 15 mm. Also, the “inhibition zone (IZ)” value with Proteus vulgaris [18] was determined as 19 mm. In addition, the MIC result in the data set with Aspergillus niger [20], in the data set with Candida albicans [16] and in the data set with Penicillium chrysogenum [17] was “inactive” in each case. In addition, the MIC came to 50 µg/mL (≈ 139 µM) against Staphylococcus aureus [21], 25 µg/mL (≈ 69.7 µM) in the data set with Klebsiella pneumoniae [22], 50 µg/mL (≈ 139 µM) with Bacillus subtilis [23] and 25 µg/mL (≈ 69.7 µM) in the data set with Proteus vulgaris [18]. For the same compound, the figures for the inhibition at 10 µM in the data set with THP-1 [7] and in the data set on THP-1 [9] were 17% and 36%, respectively. Moreover, the Activity result in [12] was “Non-toxic”.

For `COc1ccc(/C(Cl)=C/C=C/C(=O)c2c(O)cc(OC)cc2OC)c(OC)c1`, the MIC entry in the data set on Escherichia coli [1], with Aspergillus niger [20], in the data set on Proteus vulgaris [6], in the data set on Candida albicans [16] and with Bacillus subtilis [13] was “inactive” throughout. Also, the “inhibition zone (IZ)” value with Penicillium chrysogenum [2] is on record as 14 mm; in the data set with Aspergillus fumigatus [3], 10 mm; in the data set with Staphylococcus aureus [21], 14 mm; with Klebsiella pneumoniae [22], 13 mm; in the data set with Trichoderma viride [8], 10 mm. For the same compound, the MIC in the data set with Penicillium chrysogenum [2] and in the data set on Staphylococcus aureus [21] was 50 µg/mL (≈ 124 µM) each time. In addition, the inhibition at 10 µM is 0% in the data set on THP-1 [7] and 33% in the data set with THP-1 [9]. In data set [12], the Activity result was “Non-toxic”.

As to `COc1cc(O)c(C(=O)/C=C/C=C(\Cl)c2cccc(Cl)c2)c(OC)c1`, the “inhibition zone (IZ)” value came to 16 mm in the data set with Escherichia coli [19], 12 mm in the data set on Bacillus subtilis [23] and 18 mm in the data set with Proteus vulgaris [18]. The MIC against Escherichia coli [19] amounted to 50 µg/mL (≈ 132 µM); against Proteus vulgaris [18], 25 µg/mL (≈ 65.9 µM). The MIC result in the data set with Aspergillus niger [20], in the data set on Klebsiella pneumoniae [4], with Staphylococcus aureus [5], in the data set with Trichoderma viride [14], with Aspergillus fumigatus [15] and in the data set on Candida albicans [16] was “inactive” in each case. Besides, in the data set on Penicillium chrysogenum [17], the MIC entry was “inactive”. The inhibition at 10 µM in the data set on THP-1 [7] is 0%; in the data set with THP-1 [9], 31%. The Activity result in data set [12] was “Non-toxic”.

Take `COc1cc(O)c(C(=O)/C=C/C=C(\Cl)c2ccccc2Cl)c(OC)c1`: the “inhibition zone (IZ)” value with Penicillium chrysogenum [2] was found to be 16 mm; with Escherichia coli [19] it was 14 mm; in the data set on Aspergillus fumigatus [3] it was 14 mm; in the data set on Staphylococcus aureus [21], 16 mm; with Klebsiella pneumoniae [22] it was 18 mm; in the data set on Trichoderma viride [8], 14 mm. In addition, the “inhibition zone (IZ)” value with Bacillus subtilis [23] was determined as 16 mm; in the data set with Aspergillus niger [10], 16 mm; with Proteus vulgaris [18], 20 mm. The MIC against Penicillium chrysogenum [2] came out at 50 µg/mL (≈ 132 µM); with Escherichia coli [19] it was 50 µg/mL (≈ 132 µM); in the data set with Aspergillus fumigatus [3], 50 µg/mL (≈ 132 µM); against Staphylococcus aureus [21], 50 µg/mL (≈ 132 µM); against Klebsiella pneumoniae [22] it was 25 µg/mL (≈ 65.9 µM); against Trichoderma viride [8] it was 50 µg/mL (≈ 132 µM). The MIC with Bacillus subtilis [23] came out at 50 µg/mL (≈ 132 µM); against Aspergillus niger [10], 50 µg/mL (≈ 132 µM); against Proteus vulgaris [18], 25 µg/mL (≈ 65.9 µM). The results for the inhibition at 10 µM with THP-1 [7] and with THP-1 [9] were 17% and 43%, respectively. Moreover, the MIC result in the data set on Candida albicans [16] was “inactive”. Besides, the Activity entry in data set [12] is recorded as “Non-toxic”.

For the origin of these results see ChEMBL document CHEMBL1165858, “Synthesis and biological evaluation of beta-chloro vinyl chalcones as inhibitors of TNF-alpha and IL-6 with antimicrobial activity” (Eur J Med Chem, 2010).
